Reference: ChEMBL document CHEMBL2086239, “Synthesis and biological evaluation of combretastatin-amidobenzothiazole conjugates as potential anticancer agents” (Eur J Med Chem, 2012)
Activity calls are given as the source filed them. No cut-off for these calls is given here.

What was measured:
COLO 205 = test: Cytotoxicity against human COLO205 cells after 48 hrs assessed as inhibition of cell growth at 10 uM after 48 hrs by SRB assay relative to control; format: functional; conditions: COLO 205, 48 h, read-out: GI
Method in brief: (§1)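 SRB protein assay in DMEM with 10% FBS at 37 °C, 5% CO2, 100% relative humidity. Cells seeded in 96-well plates, incubated 24 h, then exposed to drug at 10 µM for 48 h and processed per standard protocol. Absorbance read at 560 nm; growth percentage calculated for test wells relative to control wells.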

IMR-32 = test: Cytotoxicity against human IMR32 cells after 48 hrs assessed as inhibition of cell growth at 10 uM after 48 hrs by SRB assay relative to control; format: functional; conditions: for inhibition of growth at 10 µM: IMR-32, 48 h, read-out: GI; method in brief: as §1
THP-1 = test: Cytotoxicity against human THP1 cells after 48 hrs assessed as inhibition of cell growth at 10 uM after 48 hrs by SRB assay relative to control; format: functional; conditions: THP-1, 48 h, read-out: GI; method in brief: as §1
HEp-2 = test: Cytotoxicity against human Hep2 cells after 48 hrs assessed as inhibition of cell growth at 10 uM after 48 hrs by SRB assay relative to control; format: functional; conditions: for inhibition of growth at 10 µM: HEp-2, 48 h, read-out: GI; method in brief: as §1
A549 = test: Cytotoxicity against human A549 cells assessed as inhibition of cell growth at 10 uM after 48 hrs by SRB assay relative to control; format: functional; conditions: for inhibition of growth at 10 µM: A549, 48 h, read-out: GI; method in brief: as §1
MCF7 [1] = test: Cytotoxicity against human MCF7 cells after 48 hrs assessed as inhibition of cell growth at 10 uM after 48 hrs by SRB assay relative to control; format: functional; conditions: MCF7, 48 h, read-out: GI; method in brief: as §1
PC-3 = test: Cytotoxicity against human PC3 cells after 48 hrs assessed as inhibition of cell growth at 10 uM after 48 hrs by SRB assay relative to control; format: functional; conditions: PC-3, 48 h, read-out: GI; method in brief: as §1
MCF7 [2] = test: Cell cycle arrest in human MCF7 cells assessed as accumulation at G1 phase at 4 uM after 24 hrs by FACS analysis (reference value: 58.33%); format: functional
MCF7 [3] = test: Cell cycle arrest in human MCF7 cells assessed as accumulation at G2/M phase at 4 uM after 24 hrs by FACS analysis (reference value: 34.88%); format: functional
MCF7 [4] = test: Cell cycle arrest in human MCF7 cells assessed as accumulation at S phase at 4 uM after 24 hrs by FACS analysis (reference value: 6.79%); format: functional
MCF7 [5] = test: Inhibition of microtubule organization in human MCF7 cells at 4 uM after 24 hrs by immunofluorescence analysis; format: cell-based
Method in brief: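 MCF-7 cells were grown in DMEM with 10% fetal calf serum and penicillin/streptomycin at 37 °C and 5% CO2. Cells on cover slips were treated for 24 h, then fixed in 4% paraformaldehyde for 20 min. They were permeabilised with 0.2% Triton X-100, held in methanol at 4 °C overnight and blocked with 1% BSA. Staining used anti-α-tubulin (1:100, 2 h RT), FITC secondary and a DAPI/PI mount, with confocal imaging.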

Compound | inhibition of growth at 10 µM (COLO 205) | inhibition of growth at 10 µM (IMR-32) | inhibition of growth at 10 µM (THP-1) | inhibition of growth at 10 µM (HEp-2) | growth inhibition (GI) (A549) | inhibition of growth at 10 µM (MCF7 [1]) | inhibition of growth at 10 µM (PC-3) | Activity (MCF7 [2]) | Activity (MCF7 [3]) | growth inhibition (GI) (IMR-32) | Activity (MCF7 [4]) | inhibition of growth at 10 µM (A549) | growth inhibition (GI) (HEp-2) | inhibition (MCF7 [5])
COc1ccc(/C=C\c2cc(OC)c(OC)c(OC)c2)cc1OCC(=O)Nc1nc2ccc(Cl)cc2s1 | 17% | 51% | 70% | 47% | inactive | 21% | 41% |  |  |  |  |  |  | 
COc1ccc(/C=C\c2cc(OC)c(OC)c(OC)c2)cc1OCC(=O)Nc1nc2ccc(C)cc2s1 | 33% |  | 27% | 44% |  | 57% | 22% | 41.7% | 42.82% | inactive | 15.53% | 37% |  | 
COc1ccc(/C=C\c2cc(OC)c(OC)c(OC)c2)cc1OCC(=O)Nc1nc2ccc([N+](=O)[O-])cc2s1 | 46% | 88% | 80% |  |  | 69% | 47% |  |  |  |  | 50% | inactive | 
COc1ccc(/C=C\c2cc(OC)c(OC)c(OC)c2)cc1OCC(=O)Nc1nc2c(C)cccc2s1 | 24% | 34% | 19% |  | inactive | 29% | 24% | 68.06% | 28.48% |  | 3.46% |  | inactive | 
COc1ccc(/C=C\c2cc(OC)c(OC)c(OC)c2)cc1OCC(=O)Nc1ccc2ncsc2c1 | 11% | 46% | 41% | 20% | inactive | 19% | 58% |  |  |  |  |  |  | 
COc1ccc(/C=C\c2cc(OC)c(OC)c(OC)c2)cc1OCC(=O)Nc1nc2cc(C)c(C)cc2s1 | 51% | 55% | 76% | 23% |  | 68% | 36% | 80.59% | 16.37% |  | 3.04% | 41% |  | 
COC(=O)Nc1nc2cc(C(=O)c3cccs3)ccc2[nH]1 |  |  |  |  |  |  |  |  |  |  |  |  |  | Active
CCOc1ccc2nc(NC(=O)COc3cc(/C=C\c4cc(OC)c(OC)c(OC)c4)ccc3OC)sc2c1 | 45% | 54% | 37% | 49% |  | 35% | 37% | 48.43% | 37.67% |  | 13.91% | 27% |  | 
COc1cccc2c1C(=O)c1c(O)c3c(c(O)c1C2=O)C[C@@](O)(C(=O)CO)C[C@@H]3O[C@H]1C[C@H](N)[C@H](O)[C@H](C)O1 [DOXORUBICIN] | 26% | 73% | 83% | 56% |  | 45% | 75% |  |  |  |  | 52% |  | 
